Drawing on ChEMBL document CHEMBL1141557, “An expeditious one-pot synthesis of 1,6-dideoxy-N-alkylated nojirimycin derivatives and their inhibitory effects on the secretion of IFN-gamma and IL-4” (Bioorg Med Chem, 2008), this text covers Activity, inhibition and IC50 for nine compounds.

The structures appear in SMILES notation. The source made the active and inactive calls. No cut-off for these calls is given here.

Test [1] in a line: Inhibition of alpha mannosidase. Put shortly: (§1)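 Enzyme added to substrate (0.4–5 mM) in 25 mM phosphate and nitrate buffer, with or without iminosugar at various concentrations. Substrates were p-nitrophenyl glycosides; β-galactosidase used o-nitrophenyl β-galactoside.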
A short description of test [2]: Inhibition of alpha galactosidase. The gist of the method: as §1
The target in test [3] is T1, Beta-mannosidase (Homo sapiens) (UniProt O00462).
T1 sequence (whole entry): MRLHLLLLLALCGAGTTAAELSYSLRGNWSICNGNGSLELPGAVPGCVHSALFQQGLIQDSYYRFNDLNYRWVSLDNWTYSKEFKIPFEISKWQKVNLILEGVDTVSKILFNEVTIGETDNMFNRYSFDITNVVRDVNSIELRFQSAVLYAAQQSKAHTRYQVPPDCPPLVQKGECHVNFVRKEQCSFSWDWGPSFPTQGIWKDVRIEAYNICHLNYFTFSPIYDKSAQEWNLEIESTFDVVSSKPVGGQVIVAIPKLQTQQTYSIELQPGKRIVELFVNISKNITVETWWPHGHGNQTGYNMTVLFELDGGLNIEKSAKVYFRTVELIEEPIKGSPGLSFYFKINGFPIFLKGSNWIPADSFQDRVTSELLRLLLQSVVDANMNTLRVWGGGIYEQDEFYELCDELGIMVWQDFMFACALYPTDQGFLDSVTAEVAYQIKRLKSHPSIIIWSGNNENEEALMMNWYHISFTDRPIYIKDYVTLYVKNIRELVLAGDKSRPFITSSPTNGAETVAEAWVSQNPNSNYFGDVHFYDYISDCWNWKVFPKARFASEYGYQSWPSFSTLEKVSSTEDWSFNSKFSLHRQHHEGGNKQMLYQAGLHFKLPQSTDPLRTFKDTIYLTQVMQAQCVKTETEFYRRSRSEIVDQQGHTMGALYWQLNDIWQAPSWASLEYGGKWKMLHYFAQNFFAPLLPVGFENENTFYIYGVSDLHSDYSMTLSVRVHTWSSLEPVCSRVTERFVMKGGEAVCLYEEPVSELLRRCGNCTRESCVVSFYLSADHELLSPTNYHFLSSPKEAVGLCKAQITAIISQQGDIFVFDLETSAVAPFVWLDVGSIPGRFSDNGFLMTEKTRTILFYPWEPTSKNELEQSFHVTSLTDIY
As to the kind of experiment: Inhibition of beta-mannosidase. Put shortly: as §1

The test system of test [4] is Splenocyte. As to the kind of experiment: Inhibition of IFN-gamma secretion in BALB/c mouse splenocytes at 60 uM after 72 hrs by ELISA. In kind it is functional. The gist of the method: (§2)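 Splenocytes from BALB/c mouse spleens, red cells lysed with Tris–NH4Cl pH 7.2, in RPMI-1640 with 10% newborn calf serum; 5 × 10^5 cells per well. Cells pretreated 4 h with 10 µg/mL concanavalin A (type IV), then given compound and held 72 h at 37 °C, 5% CO2. IFN-γ or IL-4 in the supernatant measured by mouse cytokine ELISA, quantified from a standard curve (15.63–500 pg/mL).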
On the technique in general: In an ELISA, binding on a coated surface is turned into a signal by an enzyme label.

The nature of test [5]: Inhibition of beta galactosidase. Put shortly:
as §1

Test [6] deals with Splenocyte. Nature of the test: Inhibition of IL4-secretion in BALB/c mouse splenocytes at 60 uM after 72 hrs by ELISA. In kind it is functional. The gist of the method: as §2
A short description of test [7]: Inhibition of beta glucosidase. Put shortly:
as §1

Test [8] can be described thus: Inhibition of alpha-L-fucosidase. The gist of the method: as §1
Test [9] in a line: Inhibition of alpha glucosidase. The gist of the method:
as §1

A short description of test [10]: Inhibition of concanavalin A-induced BALB/c mouse splenocyte proliferation at 30 uM by MTT assay. In kind it is functional. Put shortly:
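Mouse splenocytes stimulated with concanavalin A; proliferation read by MTT assay as the mitochondrial dehydrogenase activity of surviving cells, with compound at 30 µM.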
(In general: Tetrazolium dyes change colour on reduction, which living cells bring about.)

In the case of `C[C@@H]1[C@@H](O)[C@H](O)[C@@H](O)CN1C1CCCCC1`, the outcome in test [1], in test [2], in test [3], in test [5] and in [7] was inactive. Moreover, the inhibition – broadly, the change of the read-out against control, counted positive when it falls – at 60 µM in the test on Splenocyte [4] amounted to 9.1%; in the test on Splenocyte [6], 57%.

In the case of `CCCCCCCCCCN1C[C@H](O)[C@@H](O)[C@H](O)[C@H]1C`, the outcome in test [8], in test [2], in [9], in [3] and in test [5] was inactive. In addition, the inhibition at 60 µM with Splenocyte [4] was determined as 61%; in the test on Splenocyte [6] it was 90%. This compound also gave an inhibition at 30 µM in [10] of 48.3%.

Consider `CC(=O)NCCN1C[C@H](O)[C@@H](O)[C@H](O)[C@H]1C`, for which the outcome in test [8], in [1], in [2] and in test [3] was inactive. Besides, the inhibition at 60 µM in the test on Splenocyte [4] was found to be 9%; in the test on Splenocyte [6] it was 59.7%. In addition, the IC50 (as a rule, the point on the concentration scale where inhibition reaches its midpoint) in [7] is greater than 2000 µM.

Regarding `C[C@H]1NC[C@H](O)[C@@H](O)[C@@H]1O`, the outcome in [1], in [2], in test [3], in test [5] and in test [7] was inactive. In addition, the inhibition at 60 µM turned out to be 9% in the test on Splenocyte [4] and 58% in the test with Splenocyte [6].

For the compound `CCCCN1C[C@H](O)[C@@H](O)[C@H](O)[C@H]1C`, the IC50 in [8] is 3000 µM; in [1], 2000 µM; in test [2] it was 234 µM; in test [9], 77 µM; in test [7], 540 µM. Besides, the result in test [3] was inactive. The inhibition at 60 µM with Splenocyte [4] came out at 55.5%; with Splenocyte [6], 44%.

Consider `C[C@@H]1[C@@H](O)[C@H](O)[C@@H](O)CN1CCO`, for which the outcome in [1], in [2], in test [9], in test [3] and in test [5] was inactive. Moreover, the inhibition at 60 µM with Splenocyte [4] was 29%; in the test with Splenocyte [6], 57%. Further, the midpoint of inhibition in test [7], the IC50, lay at 34 µM.

Consider `C[C@@H]1[C@@H](O)[C@H](O)[C@@H](O)CN1CCN`, for which the outcome in test [8], in test [1], in test [2], in test [3], in [5] and in [7] was inactive. In addition, the figures for the inhibition at 60 µM in the test with Splenocyte [4] and with Splenocyte [6] were 41% and 64%, respectively.

In the case of `OC[C@H]1NC[C@H](O)[C@@H](O)[C@@H]1O` [DUVOGLUSTAT], at 30 µM the inhibition in test [10] was 15.6%.

`COCCN1C[C@H](O)[C@@H](O)[C@H](O)[C@H]1C`: the outcome in test [1], in test [2], in [9], in [3], in test [5] and in [7] was inactive. For the same compound, the inhibition at 60 µM with Splenocyte [4] turned out to be 16%; with Splenocyte [6], 58.8%.
